Test results reported in publication PMC3690177 (Bioorganic & medicinal chemistry letters, 2008).

Experiments:
Swiss mice [1] = test: Formalin plantar test with; format: in vivo, mouse; details: for Effect on analgesic effects of methanandamide in formalin test: 30 min before intraplantar formalin with mAEA 50 μg
Summary of the method: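 Swiss mice were pretreated i.p. with vehicle, test compound (20 mg-kg−1) or CB1 antagonist (2 mg-kg−1). Intraplantar formalin followed 30 min later, with or without co-injected (R)-methanandamide (50 μg). Nociception was scored in the first phase (0–15 min) and second phase (15–45 min). n = 8–13. Analysis was repeated-measures ANOVA with Bonferroni tests. Error bars are SEM.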

ob/ob mice = test: Food intake and body-weight gain in ob/ob mice, daily treatment for 2 weeks; format: in vivo, mouse; details: 20 mg-kg−1 i.p. once daily for 2 weeks
Summary of the method: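 Genetically obese ob/ob mice received test compound (20 mg-kg−1, i.p.) or vehicle once daily for 2 weeks. Food intake was recorded, and body weight was expressed as % change from day 0. n = 8 per group. Analysis was 2-way repeated-measures ANOVA with Bonferroni post hoc test. Error bars are SEM.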

mice [2] = test: Motor activity in mice; format: in vivo, mouse; details: 20 mg-kg−1 i.p.; data not shown
[3] = Drug levels in plasma and tissues after systemic administration; format: in vivo, mouse
mice [4] = test: WIN55,212-2-induced catalepsy, ring catalepsy test; format: in vivo, mouse; details: for Effect on WIN55,212-2-induced catalepsy: 30 min prior to WIN55,212-2 5 mg-kg−1
Summary of the method: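 Mice were pretreated i.p. with vehicle, test compound (20 mg-kg−1) or CB1 antagonist (5 mg-kg−1). After 30 min they received vehicle or WIN55,212-2 (5 mg-kg−1, i.p.). Cataleptic behaviour was scored 30 min after the WIN55,212-2 injection. n = 6. Analysis was ANOVA with Bonferroni post hoc tests. Error bars are SEM.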

CB1 receptors = CB1 receptors (Rattus norvegicus, UniProt P20272); test: GTPγS binding in rat cerebellar membrane preparations; format: biochemical; details: absence of WIN55,212-2; 100 nM–10 μM; data not shown
Swiss mice [5] = test: Food intake over 24 h in Swiss mice; format: in vivo, mouse; details: 30 min before dark onset; for Effect on total food consumption: 20 mg-kg−1 i.p.
Summary of the method: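 Male Swiss mice were dosed i.p. with test compound (5 or 20 mg-kg−1) or vehicle 30 min before dark onset. Cumulative food intake was monitored for 24 h. n = 12 per group. Data were analysed by 2-way repeated-measures ANOVA with Bonferroni post hoc test. Error bars are SEM.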

Swiss mice [6] = test: WIN55,212-2-induced hypothermia; format: in vivo, mouse
Summary of the method: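 Swiss mice received a first i.p. injection of vehicle, test compound (20 mg-kg−1) or CB1 antagonist (2 mg-kg−1). A second injection of WIN55,212-2 (3 mg-kg−1, i.p.) followed 30 min later. Body temperature was read 30 min after WIN55,212-2. n = 5. Analysis was ANOVA with Bonferroni post hoc tests. Error bars are SEM.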

mouse CB2 receptors = test: cAMP accumulation in Hek-293 cells stably expressing mouse CB2 receptors; format: cell-based; details: isoproterenol 10 μM alone; basal 18 ± 2.4; n = 4

CB1 receptors, sequence (P20272 whole entry): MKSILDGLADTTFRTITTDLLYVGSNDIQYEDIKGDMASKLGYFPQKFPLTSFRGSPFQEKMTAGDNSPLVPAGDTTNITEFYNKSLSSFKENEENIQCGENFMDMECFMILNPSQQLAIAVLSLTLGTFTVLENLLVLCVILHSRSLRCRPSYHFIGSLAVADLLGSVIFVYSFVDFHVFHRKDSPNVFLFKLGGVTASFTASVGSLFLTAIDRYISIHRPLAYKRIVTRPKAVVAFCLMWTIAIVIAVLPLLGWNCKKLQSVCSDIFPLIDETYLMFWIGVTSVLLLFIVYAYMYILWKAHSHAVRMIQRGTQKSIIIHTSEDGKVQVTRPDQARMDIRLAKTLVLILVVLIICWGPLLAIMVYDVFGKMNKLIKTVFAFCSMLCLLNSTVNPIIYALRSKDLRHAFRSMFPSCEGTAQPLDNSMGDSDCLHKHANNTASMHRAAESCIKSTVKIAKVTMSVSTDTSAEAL

CCCCC/C=C\C/C=C\C/C=C\C/C=C\CCCC(=O)N[C@H](C)CO [(R)-methanandamide]
Effect on nocifensive behavior in the formalin plantar test (Swiss mice [1]; mAEA 50 μg co-injected with formalin): inhibits

Cc1c(C(=O)c2ccccc2)c(N)c(-c2ccccc2)n1Cc1ccc(Cl)cc1 [URB447, [4-amino-1-(4-chlorobenzyl)-2-methyl-5-phenyl-1H-pyrrol-3-yl](phenyl)methanone]
Amount of food consumed throughout the treatment period (ob/ob mice): significant reduction | Body-weight gain (ob/ob mice): significant attenuation | Effect on analgesic effects of methanandamide in formalin test (Swiss mice [1]; 20 mg-kg−1 i.p.): completely blocked | Effect on motor activity (mice [2]): did not alter | Liver Cmax ([3]; 20 mg-kg−1 i.p.): 4.3 ± 0.7 nmol/g | Time of maximal tissue levels in liver ([3]; 20 mg-kg−1 i.p.): 15 min | Time of maximal tissue levels in white adipose fat ([3]; 20 mg-kg−1 i.p.): 15 min | Cmax ([3]; mouse, plasma, ip, 20 mg): 596 ± 117 nM | Tmax ([3]; mouse, plasma, ip, 20 mg): 30 min | Effect on WIN55,212-2-induced catalepsy (mice [4]; 20 mg-kg−1 i.p.): unaffected | Inhibition of basal GTPγS binding (CB1 receptors): failed to inhibit | Effect on food intake (Swiss mice [5]; 5 mg-kg−1 i.p.): no effect | Effect on total food consumption (Swiss mice [5]): drastically reduced

Cc1c(C(=O)c2cccc3ccccc23)c2cccc3c2n1[C@H](CN1CCOCC1)CO3 [WIN55,212-2]
Time spent cataleptic in the ring catalepsy test (mice [4]; 5 mg-kg−1, scored 30 min later): significant increase | Body temperature effect (Swiss mice [6]; 3 mg-kg−1 i.p., 30 min after administration): maximal hypothermia

CC(C)NCC(O)c1ccc(O)c(O)c1 (stereo not drawn) [isoproterenol]
cAMP levels (mouse CB2 receptors): 56.2 ± 6 pmol/well

Cc1c(C(=O)NN2CCCCC2)nn(-c2ccc(Cl)cc2Cl)c1-c1ccc(Cl)cc1 [rimonabant]
Effect on analgesic effects of methanandamide in formalin test (Swiss mice [1]; 2 mg-kg−1 i.p.): completely blocked | Effect on WIN55,212-2-induced catalepsy (mice [4]; 5 mg-kg−1 i.p.): reversed | Effect on WIN55,212-2-induced hypothermia (Swiss mice [6]; 2 mg-kg−1 i.p., 30 min pretreatment, WIN55,212-2 3 mg-kg−1 i.p.): attenuated | Effect on total food consumption (Swiss mice [5]): mimicked
